Data from ChEMBL document CHEMBL4316603, “Fluorination of Photoswitchable Muscarinic Agonists Tunes Receptor Pharmacology and Photochromic Properties” (J Med Chem, 2019).

Columns and labels:
[1] = target: T1, Muscarinic acetylcholine receptor M1 (Homo sapiens, UniProt P11229); assay: Agonist activity at human muscarinic M1 receptor expressed in HEK293T cells co-expressing Galpha subunit and PLC-beta3 by split luciferase complementation assay; format: cell-based
T1 sequence (P11229 whole entry): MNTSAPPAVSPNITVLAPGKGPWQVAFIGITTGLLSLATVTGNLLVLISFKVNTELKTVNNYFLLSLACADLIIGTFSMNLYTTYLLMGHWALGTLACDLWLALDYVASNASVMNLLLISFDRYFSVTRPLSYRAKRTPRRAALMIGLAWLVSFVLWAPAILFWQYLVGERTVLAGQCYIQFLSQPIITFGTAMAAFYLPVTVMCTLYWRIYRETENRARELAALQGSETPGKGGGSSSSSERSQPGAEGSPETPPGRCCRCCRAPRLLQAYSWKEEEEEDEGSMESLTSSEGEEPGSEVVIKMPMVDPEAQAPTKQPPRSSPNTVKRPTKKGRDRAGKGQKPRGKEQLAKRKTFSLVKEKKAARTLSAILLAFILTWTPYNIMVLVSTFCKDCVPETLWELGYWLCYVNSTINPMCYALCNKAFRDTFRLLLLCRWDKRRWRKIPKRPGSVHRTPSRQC

[2] = Chemical stability of the compound at 50 uM incubated for 120 mins under dark conditions by UV-vis spectroscopic analysis; format: physicochemical; settings: 2 h
[3] = target: Muscarinic acetylcholine receptor; assay: Displacement of [3H]-QNB from muscarinic receptor in rat brain membranes incubated for 45 mins under dark conditions by radioligand binding assay; format: cell membranes
Method in brief: (§1)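 Rat brain cortex membranes (meninges and white matter removed, homogenized and centrifuged twice at 50,000 x g, stored at -80 °C). Each tube held 20 μg membrane protein, 200 pM [³H]QNB and competitor at varying concentrations in 10 mM Tris-HCl pH 7.0 with 6 mM MgCl₂, incubated 45 min at 25 °C. Nonspecific binding was defined with 2 μM atropine. Samples were filtered on glass fiber, washed twice with ice-cold buffer and counted by scintillation.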

[4] = target: Muscarinic acetylcholine receptor; assay: Displacement of [3H]-QNB from muscarinic receptor in rat brain membranes incubated for 45 mins under irradiation exposure at 365 nm by radioligand binding assay; format: cell membranes; method in brief: as §1

Row | pEC50 [1] | Stability [2] | pIC50 [3] | pIC50 [4] | SMILES
1 | 6.77 |  |  |  | C[N+](C)(CC#CCOC1=NOCC1)CCCCCC[N+](C)(C)CC#CCOC1=NOCC1
2 | 8.97 | Stable | 6.82 | 6.44 | C[N+](C)(CC#CCOC1=NOCC1)Cc1cc(F)c(/N=N/c2c(F)cc(C[N+](C)(C)CC#CCOC3=NOCC3)cc2F)c(F)c1.[Br-].[Br-]
3 | 7.49 | Stable |  |  | C[N+](C)(CC#CCOC1=NOCC1)Cc1ccc(/N=N\c2ccc(C[N+](C)(C)CC#CCOC3=NOCC3)cc2)cc1.[Br-].[Br-]
4 | 8.3 | Stable |  |  | C[N+](C)(CC#CCOC1=NOCC1)Cc1cc(F)c(/N=N\c2c(F)cc(C[N+](C)(C)CC#CCOC3=NOCC3)cc2F)c(F)c1.[Br-].[Br-]
5 | 5.68 | Stable |  |  | C[N+](C)(CC#CCOC1=NOCC1)Cc1ccc(/N=N\c2ccccc2)cc1.[Br-]

More lines, now with the values behind:

Row | SMILES | pEC50 [1] | Stability [2] | pIC50 [3] | pIC50 [4]
6 | C[N+](C)(C)CC#CCOC1=NOCC1 | 8.9 |  |  | 
7 | C[N+](C)(CC#CCOC1=NOCC1)Cc1cc(F)c(/N=N\c2c(F)cccc2F)c(F)c1.[Br-] | 7.14 | Stable |  | 
8 | C[N+](C)(CC#CCOC1=NOCC1)CCCC[N+](C)(C)CC#CCOC1=NOCC1 | 6.49 |  |  | 
9 | C[N+](C)(CC#CCOC1=NOCC1)CCCCCCCC[N+](C)(C)CC#CCOC1=NOCC1 | 6.89 |  |  | 
10 | C[N+](C)(CC#CCOC1=NOCC1)Cc1cc(F)c(/N=N/c2c(F)cccc2F)c(F)c1.[Br-] | 7.2 | Stable | 5.25 | 5.4
11 | C[N+](C)(CC#CCOC1=NOCC1)Cc1ccc(/N=N/c2ccccc2)cc1.[Br-] | 5.49 | Stable | 5.15 | 5.13
12 | C[N+](C)(CC#CCOC1=NOCC1)CCCCCCCCCC[N+](C)(C)CC#CCOC1=NOCC1 | 7.86 |  |  | 
